Screens as filed in PubChem BioAssay.
This is a sample that favours compounds with a hit; in the whole collection about 1.5% have one here.
ERp5 block: blocks human ERp5 reductase activity on insulin. Q15084. ERp5 insulin aggregation, absorbance 650 nm, 90 min. inhibition, % at 9.99 µM. 350,000 tested, 0.05% active. AID 651711;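 active = mean replicate inhibition above about 25%, with every replicate also reaching it, limit read from the data, passing the limit was not always enough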
Target sequence (Q15084 whole entry, looked up): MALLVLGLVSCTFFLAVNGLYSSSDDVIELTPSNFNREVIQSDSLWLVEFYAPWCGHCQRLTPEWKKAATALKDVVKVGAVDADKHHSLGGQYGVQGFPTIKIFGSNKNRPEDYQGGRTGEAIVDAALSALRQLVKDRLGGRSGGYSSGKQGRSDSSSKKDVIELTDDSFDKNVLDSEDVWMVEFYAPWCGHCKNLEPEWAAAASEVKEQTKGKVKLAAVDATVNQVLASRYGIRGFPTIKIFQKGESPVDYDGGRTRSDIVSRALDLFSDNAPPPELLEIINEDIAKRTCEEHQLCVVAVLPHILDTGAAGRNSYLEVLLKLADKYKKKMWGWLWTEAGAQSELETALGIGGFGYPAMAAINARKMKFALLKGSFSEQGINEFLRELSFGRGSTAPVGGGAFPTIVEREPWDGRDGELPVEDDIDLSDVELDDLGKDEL
INS-1E GSIS act: primary screen for activators of insulin secretion dependent on glucose, INS-1E cells, GLuc reporter luminescence; INS-1E GLuc reporter insulin secretion, 2-3 h; activation, % at 16.6 µM; 370,000 tested, 0.61% active; AID 743287;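 active = lowest replicate activation of at least 40%, so every replicate reaches that level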;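 note: 0% = median of neutral control wells and 100% = median of IBMX positive control wells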
S100A4 inh HTS: S100A4-myosin IIA interaction inhibition | 360,000 tested, 0.14% active | inhibition, % at 10.7 µM | S100A4/TAMRA-MyoIIA peptide fluorescence polarization | AID 652163;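 active = mean inhibition of at least 70% across replicates, with every replicate also reaching that level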
Target sequence (P26447 whole entry, looked up): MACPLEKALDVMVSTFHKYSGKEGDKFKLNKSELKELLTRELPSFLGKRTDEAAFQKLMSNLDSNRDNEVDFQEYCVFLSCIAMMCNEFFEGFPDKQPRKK
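Material: human S100A4 monomer with TAMRA-labelled myosin IIA peptide; buffer or medium: HEPES pH 7.2 with CaCl2, KCl, NaCl, DTT, Triton; compound dosing: one concentration per compound; schedule: 5 min incubation before reading; benchmarks: neutral control DMSO, positive control TFP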
SIRT5 block: sirtuin-5 (human) deacylase inhibition; Q9NXA8; Purified SirT5, succinyl-peptide AMC, trypsin-coupled fluorescence; inhibition, % at 15 µM; 330,000 tested, 1.1% active; in the data active = inhibition above about 15%
PDI turbidity: inhibitors of human protein disulfide isomerase; P07237; PDI insulin aggregation turbidity, A650, 90 min; inhibition, % at 10 µM; 350,000 tested, 0.052% active; AID 588391;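 active = mean inhibition across replicates of 30% or more, whatever share of single replicates reach that level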
Active calls of the source: *.

Results for CC(C)C[C@H]1CN(CCCC[C@H]2CNC(=O)C(=O)N2Cc2ccccc2)C(=O)C(=O)N1CCc1ccccc1 ?
ERp5 block: -0.8; S100A4 inh HTS: -2.5

Results for COc1ccc(OC)c(C(=O)c2ccc([N+](=O)[O-])cc2)c1 ?
ERp5 block: -2.9; INS-1E GSIS act: 57.6*; S100A4 inh HTS: 4.0; SIRT5 block: 2.4; PDI turbidity: -8.4

Results for Cc1ccc(S(=O)(=O)N(C)C[C@H]2OCCCC[C@@H](C)Oc3ccc(NS(=O)(=O)c4ccccc4)cc3C(=O)N([C@@H](C)CO)C[C@@H]2C)cc1 ?
ERp5 block: -1.0; INS-1E GSIS act: 6.3; S100A4 inh HTS: -6.4; SIRT5 block: 18.8*

How did C[C@H](CO)N1C[C@H](C)[C@H](CN(C)S(=O)(=O)c2ccccc2)Oc2ccc(NC(=O)CCN3CCOCC3)cc2C1=O do in these assays?
ERp5 block: 1.0; INS-1E GSIS act: 14.6; S100A4 inh HTS: -5.7; SIRT5 block: -1.5

Results for Cc1ccc(S(=O)(=O)Nc2ccc3c(c2)CC(=O)N([C@@H](C)CO)C[C@H](C)[C@H](CN(C)Cc2ccc(Oc4ccccc4)cc2)O3)cc1 ?
ERp5 block: 1.7; INS-1E GSIS act: 10.3; S100A4 inh HTS: -3.1; SIRT5 block: 0.6

What do the screens show for `C[C@@H]1O[C@@H](OC[C@H]2O[C@@H](Oc3cc(O)c4c(=O)cc(-c5ccc(O)c(O)c5)oc4c3)[C@H](O)[C@@H](O)[C@@H]2O)[C@H](O)[C@H](O)[C@H]1O`?
PDI turbidity: 4.0

What do the screens show for `Cc1cccc(NC(=O)NCCN2CCCCC2)c1`?
ERp5 block: 3.3; S100A4 inh HTS: -67.8; SIRT5 block: 2.0; PDI turbidity: -3.3

Results for CCn1c(C)cc(/C=C2/SC(=S)N(CC(=O)O)C2=O)c1C ?
ERp5 block: -4.8; INS-1E GSIS act: -5.1; S100A4 inh HTS: -6.4; SIRT5 block: 15.4*; PDI turbidity: -4.8

How did O=C(O)c1cc(Cl)ccc1-c1ccc(/C=C/c2cc(C(F)(F)F)[nH]c(=O)n2)o1 do in these assays?
ERp5 block: -4.3; INS-1E GSIS act: 3.2; S100A4 inh HTS: -19.8; SIRT5 block: 19.7*; PDI turbidity: 1.7

What do the screens show for `C[C@@H]1CCCCO[C@H](CN(C)S(=O)(=O)c2cccs2)[C@@H](C)CN([C@H](C)CO)C(=O)c2cc(NC(=O)CCCN(C)C)ccc2O1`?
ERp5 block: -1.8; INS-1E GSIS act: 3.4; S100A4 inh HTS: 14.2; SIRT5 block: -0.8

How did O=C(Nc1ccccc1F)N[C@H]1CC[C@H](CCNC(=O)C2CCCCC2)O[C@H]1CO do in these assays?
ERp5 block: 5.9; INS-1E GSIS act: 9.9; S100A4 inh HTS: 87.4*; SIRT5 block: 7.3

Results for O=S(=O)(N[C@H]1CC[C@@H](CCNS(=O)(=O)c2ccccc2Cl)O[C@H]1CO)c1ccccc1 ?
ERp5 block: -4.1; INS-1E GSIS act: 10.7; S100A4 inh HTS: -12.6; SIRT5 block: -0.6

Results for COC(=O)C1=C(C(=O)OC)[C@@H]2Nc3ccccc3[C@@]23C[C@@H](C(=O)OC)N(C(=O)CC(C)C)C3=N1 ?
ERp5 block: 1.1; INS-1E GSIS act: -10.7; S100A4 inh HTS: 7.2; SIRT5 block: 21.3*; PDI turbidity: -0.5

Results for Cc1noc(C)c1NC(=O)Nc1cccc2c1O[C@@H](CN(C)Cc1ccc(Oc3ccccc3)cc1)[C@@H](C)CN([C@H](C)CO)C2=O ?
ERp5 block: 5.1; INS-1E GSIS act: -23.3; S100A4 inh HTS: -10.8; SIRT5 block: 37.1*

Results for COc1cc2nc(N3CCN(c4cc(C)ccc4C)CC3)nc(N)c2cc1OC ?
ERp5 block: -2.6; INS-1E GSIS act: 221.0*; S100A4 inh HTS: -2.6; SIRT5 block: 0.8; PDI turbidity: 21.5

What do the screens show for `C/C=C/c1ccc([C@@H]2[C@H](CO)N(CC3CC3)C23CN(S(=O)(=O)CC)C3)cc1`?
ERp5 block: 1.3; INS-1E GSIS act: 4.8; S100A4 inh HTS: -38.5; SIRT5 block: 22.6*

What do the screens show for `Cc1noc(C)c1S(=O)(=O)Nc1ccc2c(c1)C(=O)N([C@H](C)CO)C[C@H](C)[C@H](CN(C)S(=O)(=O)c1ccccc1)O2`?
ERp5 block: -0.6; INS-1E GSIS act: -11.5; S100A4 inh HTS: 13.5; SIRT5 block: -6.0

What do the screens show for `CS(=O)(=O)N1C[C@H](O)COC[C@@H]2O[C@@H](CC(=O)NCc3ccc(-c4ccccc4)cc3)CC[C@H]21`?
ERp5 block: -5.9; INS-1E GSIS act: 3.5; S100A4 inh HTS: 3.8

Results for Cc1ccc(NC(=O)COC(=O)c2cc(-c3cccs3)nn2-c2ccccc2)cc1[N+](=O)[O-] ?
INS-1E GSIS act: 69.2*; PDI turbidity: 14.7

Results for Cc1ccc(C(=O)N2CC(=O)Nc3ccc(F)cc3C2c2ccccc2)cc1 (stereo not drawn) ?
ERp5 block: 2.9; INS-1E GSIS act: -23.4; S100A4 inh HTS: -2.0; SIRT5 block: 15.5*; PDI turbidity: -6.9

Results for COc1cc(CNC(=O)Nc2nc(C(N)Cc3ccc(Cl)cc3)cs2)cc(OC)c1OC (stereo not drawn) ?
ERp5 block: -2.1; INS-1E GSIS act: 5.2; S100A4 inh HTS: 1.7; PDI turbidity: -8.9

How did CCCCC#Cc1ccc(C(=O)NNC(=O)Nc2ccccc2)o1 do in these assays?
ERp5 block: 1.6; INS-1E GSIS act: 3.2; S100A4 inh HTS: 0.5; SIRT5 block: -6.8; PDI turbidity: 2.9

How did CCCN(C)C[C@@H]1Oc2cc(-c3ccc(C)cc3)ccc2S(=O)(=O)N([C@@H](C)CO)C[C@@H]1C do in these assays?
ERp5 block: -10.1; INS-1E GSIS act: 2.3; S100A4 inh HTS: -14.7; SIRT5 block: 1.3

What do the screens show for `CN(c1ccc(O)cc1)c1nc(O)c(C2=c3ccccc3=NC2=O)s1`?
ERp5 block: 1.0; INS-1E GSIS act: -4.5; S100A4 inh HTS: -1.4; SIRT5 block: 19.9*; PDI turbidity: 4.4

Results for N#Cc1ccc(Oc2ccc(-c3cnc4ccccc4n3)cc2)cc1C#N ?
INS-1E GSIS act: 11.0; PDI turbidity: 4.5

How did O=C(C[C@H]1CC[C@H]2[C@@H](COC[C@H](O)CN2S(=O)(=O)c2ccccc2)O1)NCCN1CCCC1 do in these assays?
ERp5 block: 5.8; INS-1E GSIS act: 2.0; S100A4 inh HTS: -12.2; SIRT5 block: -9.5

Results for CCCN(Cc1nnc(-c2ccccc2Cl)o1)C(=O)c1cc(S(=O)(=O)N2CCOCC2)ccc1F ?
ERp5 block: 2.3; INS-1E GSIS act: -1.2; S100A4 inh HTS: 4.1; SIRT5 block: 15.3*; PDI turbidity: 2.7

Results for CCOC(=O)C(NC(C)=O)(Nc1ccc(S(=O)(=O)Nc2ncccn2)cc1)C(F)(F)F (stereo not drawn) ?
ERp5 block: 3.7; INS-1E GSIS act: -5.2; S100A4 inh HTS: -3.2; SIRT5 block: 19.0*; PDI turbidity: -0.1

Results for Cn1nnc(NC(=S)NC(=O)c2cccs2)n1 ?
ERp5 block: 0.2; INS-1E GSIS act: 10.4; S100A4 inh HTS: 18.4; SIRT5 block: -4.9; PDI turbidity: 1.9
